Measurements from ChEMBL document CHEMBL1153775, “Synthesis, structure elucidation and antitumour activity of N-substituted amides of 3-(3-ethylthio-1,2,4-triazol-5-yl)propenoic acid” (Eur J Med Chem, 2009).

How the values were obtained:
[1] = tested on: A549; assay: Cytotoxicity against human A549 cells assessed as growth inhibition at 0.35 mM after 72 hrs by spectrophotometer using BrdU labeling; assay type: functional; details: A549, 72 h, read-out: GI
[2] = tested on: A549; assay: Cytotoxicity against human A549 cells assessed as growth inhibition at 0.17 mM after 24 hrs by spectrophotometer using BrdU labeling; assay type: functional; details: A549, 24 h, read-out: GI
[3] = tested on: A549; assay: Cytotoxicity against human A549 cells assessed as growth inhibition at 0.17 mM after 48 hrs by spectrophotometer using BrdU labeling; assay type: functional; details: A549, 48 h, read-out: GI
[4] = tested on: A549; assay: Cytotoxicity against human A549 cells assessed as growth inhibition at 0.17 mM after 72 hrs by spectrophotometer using BrdU labeling; assay type: functional; details: A549, 72 h, read-out: GI
[5] = tested on: A549; assay: Cytotoxicity against human A549 cells assessed as growth inhibition at 0.03 mM after 24 hrs by spectrophotometer using BrdU labeling; assay type: functional; details: A549, 24 h, read-out: GI
[6] = tested on: A549; assay: Cytotoxicity against human A549 cells assessed as growth inhibition at 0.03 mM after 48 hrs by spectrophotometer using BrdU labeling; assay type: functional; details: A549, 48 h, read-out: GI
[7] = tested on: A549; assay: Cytotoxicity against human A549 cells assessed as growth inhibition at 0.03 mM after 72 hrs by spectrophotometer using BrdU labeling; assay type: functional; details: A549, 72 h, read-out: GI
[8] = tested on: A549; assay: Cytotoxicity against human A549 cells assessed as growth inhibition at 0.35 mM after 24 hrs by spectrophotometer using BrdU labeling; assay type: functional; details: A549, 24 h, read-out: GI
[9] = tested on: A549; assay: Cytotoxicity against human A549 cells assessed as growth inhibition at 0.35 mM after 48 hrs by spectrophotometer using BrdU labeling; assay type: functional; details: A549, 48 h, read-out: GI
[10] = tested on: T47D; assay: Cytotoxicity against human T47D cells assessed as growth inhibition at 0.03 mM after 24 hrs by spectrophotometer using BrdU labeling; assay type: functional; details: read-out: GI
[11] = tested on: T47D; assay: Cytotoxicity against human T47D cells assessed as growth inhibition at 0.03 mM after 48 hrs by spectrophotometer using BrdU labeling; assay type: functional; details: read-out: GI
[12] = tested on: T47D; assay: Cytotoxicity against human T47D cells assessed as growth inhibition at 0.03 mM after 72 hrs by spectrophotometer using BrdU labeling; assay type: functional; details: read-out: GI
[13] = tested on: T47D; assay: Cytotoxicity against human T47D cells assessed as growth inhibition at 0.35 mM after 24 hrs by spectrophotometer using BrdU labeling; assay type: functional; details: read-out: GI
How it was run: (§1)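 Human breast carcinoma T47D cells were plated at 10⁴ cells per mL on microtiter plates. Each compound was added at three doses, given as mM equivalents of three mass concentrations. Plates were incubated for 24, 48 or 72 h. The read-out was percent growth inhibition (GI).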

[14] = tested on: T47D; assay: Cytotoxicity against human T47D cells assessed as growth inhibition at 0.35 mM after 48 hrs by spectrophotometer using BrdU labeling; assay type: functional; details: read-out: GI; how it was run: as §1
[15] = tested on: T47D; assay: Cytotoxicity against human T47D cells assessed as growth inhibition at 0.35 mM after 72 hrs by spectrophotometer using BrdU labeling; assay type: functional; details: read-out: GI; how it was run: as §1
[16] = tested on: T47D; assay: Cytotoxicity against human T47D cells assessed as growth inhibition at 0.17 mM after 24 hrs by spectrophotometer using BrdU labeling; assay type: functional; details: read-out: GI; how it was run: as §1
[17] = tested on: T47D; assay: Cytotoxicity against human T47D cells assessed as growth inhibition at 0.17 mM after 48 hrs by spectrophotometer using BrdU labeling; assay type: functional; details: read-out: GI; how it was run: as §1
[18] = tested on: T47D; assay: Cytotoxicity against human T47D cells assessed as growth inhibition at 0.17 mM after 72 hrs by spectrophotometer using BrdU labeling; assay type: functional; details: read-out: GI; how it was run: as §1
[19] = Cytotoxicity against human HSF cells assessed as growth inhibition at 0.03 mM after 24 hrs by spectrophotometer using BrdU labeling; assay type: cell-based; details: read-out: GI
[20] = Cytotoxicity against human HSF cells assessed as growth inhibition at 0.03 mM after 48 hrs by spectrophotometer using BrdU labeling; assay type: cell-based; details: read-out: GI
[21] = Cytotoxicity against human HSF cells assessed as growth inhibition at 0.03 mM after 72 hrs by spectrophotometer using BrdU labeling; assay type: cell-based; details: read-out: GI
[22] = Cytotoxicity against human HSF cells assessed as growth inhibition at 0.35 mM after 24 hrs by spectrophotometer using BrdU labeling; assay type: cell-based; details: read-out: GI
[23] = Cytotoxicity against human HSF cells assessed as growth inhibition at 0.35 mM after 48 hrs by spectrophotometer using BrdU labeling; assay type: cell-based; details: read-out: GI
[24] = Cytotoxicity against human HSF cells assessed as growth inhibition at 0.35 mM after 72 hrs by spectrophotometer using BrdU labeling; assay type: cell-based; details: read-out: GI
[25] = Cytotoxicity against human HSF cells assessed as growth inhibition at 0.17 mM after 24 hrs by spectrophotometer using BrdU labeling; assay type: cell-based; details: read-out: GI
[26] = Cytotoxicity against human HSF cells assessed as growth inhibition at 0.17 mM after 48 hrs by spectrophotometer using BrdU labeling; assay type: cell-based; details: read-out: GI
[27] = Cytotoxicity against human HSF cells assessed as growth inhibition at 0.17 mM after 72 hrs by spectrophotometer using BrdU labeling; assay type: cell-based; details: read-out: GI

In the case of CCSc1n[nH]c(/C=C\C(=O)Nc2cccc(C)c2)n1, the inhibition of growth at 350 µM [1] is reported as 50%, the inhibition of growth at 170 µM [2] is reported as 50% and the inhibition of growth at 170 µM [3] is reported as 50%. It also gave an inhibition of growth at 170 µM [4] of 25%, an inhibition of growth at 30 µM [5] of 20% and an inhibition of growth at 30 µM [6] of 5%. The inhibition of growth at 30 µM [7] was 0%, the inhibition of growth at 350 µM [8] was 50% and the inhibition of growth at 350 µM [9] was 50%. The inhibition of growth at 30 µM [10] was 0%, the inhibition of growth at 30 µM [11] was 5% and the inhibition of growth at 30 µM [12] was 5%. The inhibition of growth at 350 µM [13] was 0%, the inhibition of growth at 350 µM [14] was 0% and the inhibition of growth at 350 µM [15] was 25%. The inhibition of growth at 170 µM [16] was 5%, the inhibition of growth at 170 µM [17] was 5% and the inhibition of growth at 170 µM [18] was 25%. It also gave an inhibition at 24 h, 30 µM [19] of 0%, an inhibition at 48 h, 30 µM [20] of 0% and an inhibition at 72 h, 30 µM [21] of 0%. It also gave an inhibition at 24 h, 350 µM [22] of 5%, an inhibition at 48 h, 350 µM [23] of 50% and an inhibition at 72 h, 350 µM [24] of 50%. The inhibition at 24 h, 170 µM [25] was 50%, the inhibition at 48 h, 170 µM [26] was 50% and the inhibition at 72 h, 170 µM [27] was 50%.
